XiGFP reactiv: X-chromosome reactivation activator; XiGFP mouse fibroblasts, % GFP-positive cells imaging, 3 d; cells co-treated with 5-aza-dC sensitizer; scaled so ellipticine positive control = 100%; activation, % at 7.58 µM; hit rate 0.055% among 360,000; AID 743238;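 active means mean normalized replicate activation at least 10% and every replicate at or above 10%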
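Material: XiGFP fibroblasts, SV40-immortalized. Buffer or medium: DMEM plus 5-aza-dC sensitizer. Compound: single concentration per compound, delivered by pin transfer. Times: 3 days compound exposure. Controls: ellipticine 6 µM.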
esBAF inh: inhibitors of esBAF chromatin remodeling in mouse ES cells. Bmi1-luciferase knock-in reporter, 24 h; 100% = twice the neutral-well signal. hit rate 2% among 350,000. AID 602393. reporter increase, % at 12.5 µM; in the data active means activation above about 40%;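 further: a rise in the Bmi1 reporter signal indicates esBAF inhibition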
Casp6 inh: caspase-6 (human) enzyme inhibition; inhibition, % at 12.5 µM; hit rate 0.53% among 350,000; purified caspase-6, Z-VEID-R110 cleavage fluorescence; P55212;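 active means mean inhibition across replicates at least about 35%, with every replicate also reaching that limit, limit read from the data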
Target sequence (P55212 24-179 limits assumed): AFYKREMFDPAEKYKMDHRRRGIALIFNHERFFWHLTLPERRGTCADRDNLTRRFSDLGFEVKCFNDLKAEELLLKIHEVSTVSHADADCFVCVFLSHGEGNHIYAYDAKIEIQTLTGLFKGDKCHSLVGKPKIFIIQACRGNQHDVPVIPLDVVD
Target sequence (P55212 194-293 limits assumed): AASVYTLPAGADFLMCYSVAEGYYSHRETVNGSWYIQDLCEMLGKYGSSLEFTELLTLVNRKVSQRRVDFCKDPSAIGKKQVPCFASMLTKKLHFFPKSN
MITF act: increases MITF-driven TRPM1 promoter luciferase signal | SK-MEL-5 TRPM1-promoter luciferase, 24 h; % of positive control, neutral wells = 0 | activation, % at 12.5 µM | hit rate 0.75% among 300,000 | AID 588334;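 active means mean activation of at least 80% with every replicate also reaching 80%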
NSD2 inh: NSD2 (human) methyltransferase inhibition. hit rate 0.54% among 310,000. NSD2 peptide methylation, AlphaScreen, 120 min. inhibition, % at 12.5 µM. AID 743445; in the data active means inhibition above about 50%
Wnt bcat act: activators of Wnt/beta-catenin signaling. Wnt/beta-catenin reporter cell assay, activator, plate reader. activation, % at 9.35 µM. hit rate 1.2% among 300,000; in the data active means activation above about 30%, passing the limit was not always enough
A number is an active result. An excerpt weighted towards active compounds, which were near 3% of everything screened.

For O=[As](O)(O)c1ccc(N=Nc2ccc(O)cc2)cc1 the results were XiGFP reactiv inactive, esBAF inh inactive, Casp6 inh inactive, MITF act inactive, NSD2 inh inactive and Wnt bcat act inactive.
`COc1cc(CN2CC=C(c3ccc(F)cc3)CC2)cc(OC)c1` gave XiGFP reactiv inactive, esBAF inh inactive, Casp6 inh inactive, MITF act inactive and Wnt bcat act inactive.
CCN1C(=O)C(=C/C=C/c2ccco2)C(=O)N(CC)C1=S was read as XiGFP reactiv inactive, Casp6 inh 58, MITF act inactive, NSD2 inh inactive and Wnt bcat act inactive.
CCCCn1c(=O)c(C=Nc2cccnc2Cl)c(O)n(CCCCl)c1=O was read as XiGFP reactiv inactive, Casp6 inh inactive, MITF act inactive, NSD2 inh inactive and Wnt bcat act 51.
O=C(c1cccc2ccccc12)C1CCCN(Cc2ccon2)C1 (centres undefined) was read as XiGFP reactiv 27, Casp6 inh inactive, MITF act inactive, NSD2 inh inactive and Wnt bcat act inactive.
`CCCCn1nnnc1C(CCc1ccccc1)N1CCC(n2c(=O)[nH]c3ccccc32)CC1` (centres undefined) gave XiGFP reactiv inactive, esBAF inh inactive, Casp6 inh inactive and Wnt bcat act inactive.
Screening O=C1NC(=O)N(CCc2ccc(F)cc2)C(=O)/C1=C/c1ccco1 returned XiGFP reactiv inactive, Casp6 inh 83, MITF act inactive and Wnt bcat act inactive.
`O=C1NC(=O)N(CCC2=CCCCC2)C(=O)/C1=C\c1cccs1` gave XiGFP reactiv inactive, esBAF inh inactive, Casp6 inh 37, MITF act inactive, NSD2 inh inactive and Wnt bcat act inactive.
Screening CCC(=O)N1[C@@H]2Cn3c(ccc(-c4cccc(F)c4)c3=O)[C@H]1[C@@H](C(=O)OC)[C@@H]2CO returned XiGFP reactiv inactive, esBAF inh inactive and Casp6 inh inactive.
Screening CCC(=NCCc1ccccc1)c1c(O)[nH]c(=O)[nH]c1=O returned XiGFP reactiv inactive, Casp6 inh inactive, NSD2 inh inactive and Wnt bcat act inactive.
`O=C1NC(=O)N(c2ccccc2)C(=O)/C1=C/c1ccc(Sc2ccccc2)o1` gave MITF act inactive.
`OC[C@@H]1Nc2ccc(C#Cc3cccnc3)cc2[C@H]2NCC[C@@H]12` gave XiGFP reactiv inactive.
Screening COc1ccc(C(C)=O)cc1CC(C(=O)c1ccccc1)N(C)C (centres undefined) returned XiGFP reactiv inactive, esBAF inh 41, MITF act inactive, NSD2 inh inactive and Wnt bcat act inactive.
`Cc1cc(Cl)ccc1C(=O)C1CCCN(Cc2ccon2)C1` (centres undefined) gave XiGFP reactiv inactive, Casp6 inh inactive, MITF act inactive, NSD2 inh inactive and Wnt bcat act inactive.
For O=C1C(Cl)=CC(=Nc2ccc(O)cc2)C=C1Cl the results were XiGFP reactiv inactive, esBAF inh inactive, Casp6 inh 40, MITF act inactive and Wnt bcat act inactive.
Screening CCC(=Nc1ccccc1N)c1c(O)[nH]c(=O)[nH]c1=O returned XiGFP reactiv inactive, esBAF inh 51, Casp6 inh inactive, MITF act inactive, NSD2 inh inactive and Wnt bcat act inactive.
Screening COC(=O)[C@H]1[C@H](CO)[C@H]2Cn3c(ccc(-c4ccc(F)cc4)c3=O)[C@@H]1N2Cc1cccnc1 returned XiGFP reactiv inactive, esBAF inh inactive and Casp6 inh inactive.
For O=C1NC(=O)N(Cc2ccco2)C(=O)/C1=C/c1ccc(-c2cccc([N+](=O)[O-])c2)o1 the results were MITF act inactive.
`COc1ccc(OC(=O)N(C)C[C@H]2OCc3ccccc3-c3c(n(C)c4ccccc34)C(=O)N([C@@H](C)CO)C[C@@H]2C)cc1` gave XiGFP reactiv inactive and Casp6 inh inactive.
COC(=O)[C@H]1[C@H](CO)[C@H]2Cn3c(cccc3=O)[C@@H]1N2Cc1nccs1 was read as XiGFP reactiv inactive, esBAF inh inactive and Casp6 inh inactive.
COc1ccc(C(C)=O)cc1CC(C(=O)c1ccc(C)cc1)N(C)C (centres undefined) was read as XiGFP reactiv inactive, Casp6 inh inactive, MITF act inactive, NSD2 inh inactive and Wnt bcat act inactive.
For CCCCn1nnnc1C(CCSC)N1CCC(n2c(=O)[nH]c3ccccc32)CC1 (centres undefined) the results were XiGFP reactiv inactive, esBAF inh inactive, Casp6 inh 50 and Wnt bcat act inactive.
`O=C1NC(=O)N(Cc2ccccc2)C(=O)/C1=C/C=C/c1ccco1` gave XiGFP reactiv inactive, Casp6 inh 39, MITF act inactive, NSD2 inh inactive and Wnt bcat act inactive.
Screening Fc1cccc(F)c1-c1nc(-c2ccc(Cl)cc2)no1 returned XiGFP reactiv inactive, esBAF inh 64, Casp6 inh inactive, NSD2 inh inactive and Wnt bcat act 65.
For C=CCN1C(=O)NC(=O)/C(=C\c2ccc(-c3ccccc3[N+](=O)[O-])o2)C1=O the results were XiGFP reactiv inactive, Casp6 inh inactive, MITF act inactive, NSD2 inh inactive and Wnt bcat act 48.
Screening CCN1C(=O)C(=C2C=C(C)N(Cc3ccco3)C(C)=C2)C(=O)N(CC)C1=S returned XiGFP reactiv inactive, MITF act inactive, NSD2 inh inactive and Wnt bcat act inactive.
`CC(=O)N1C[C@@H]2C(c3ccccc3)[C@H](C1)N2C` (some centres undefined) gave XiGFP reactiv inactive.
C=CCN1[C@@H]2CN(S(C)(=O)=O)C[C@H]1C2c1ccccc1 (some centres undefined) was read as XiGFP reactiv inactive.
`O=C(O)[C@@H]1[C@@H](CO)[C@@H]2Cn3c(ccc(C4=CCCCC4)c3=O)[C@H]1N2CCc1ccccc1` gave XiGFP reactiv inactive and esBAF inh inactive.
Screening CCN1[C@@H]2c3ccc(-c4cccc(OC)c4)c(=O)n3C[C@H]1[C@H](CO)[C@H]2C(=O)OC returned XiGFP reactiv inactive, esBAF inh inactive and Casp6 inh inactive.
Screening N#Cc1cccc(-c2ccc([C@H]3[C@H](CO)N4CCCCN(C(=O)Cc5cccnc5)C[C@@H]34)cc2)c1 returned XiGFP reactiv inactive, esBAF inh inactive and Casp6 inh inactive.
`O=C1NC(=O)N(c2ccccc2F)C(=O)/C1=C/c1ccc(Sc2nc3ccccc3[nH]2)o1` gave XiGFP reactiv inactive, Casp6 inh 60, MITF act inactive, NSD2 inh 87 and Wnt bcat act inactive.
Screening O=C1NC(=O)N(c2cccc(Cl)c2)C(=O)/C1=C\c1ccc(Sc2nc3ccccc3[nH]2)o1 returned XiGFP reactiv inactive, Casp6 inh 70, MITF act inactive, NSD2 inh 71 and Wnt bcat act inactive.
Screening CN(C)c1ccc(CN2CC=C(c3ccc(F)cc3)CC2)cc1 returned esBAF inh inactive, MITF act inactive and NSD2 inh 51.
